Mortality and LC50 data for four compounds are collected here from ChEMBL document CHEMBL3045285, “Synthesis and insecticidal activities of novel anthranilic diamides containing modified N-pyridylpyrazoles” (2010).

Common to all, as to assay type: functional
Assay [1] concerns Plutella xylostella. The experiment in a line: Insecticidal activity against second-instar larval stage of Plutella xylostella (diamondback moth) in cabbage leaves assessed as mortality at 20 mg/l at 25 +/-1 degC treated for 3 secs before larva infestation measured after 2 days by leaf-dip method. As to conditions: 48 h. Summed up: (§1)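 Greenhouse-reared diamondback moth larvae tested by leaf-dip method at 25 ± 1 °C. Test solution made at 200 mg/L, then diluted with distilled water to working concentrations. Mortality scored dead/alive, corrected with Abbott's formula and expressed on a 0–100 scale.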

Assay [2] concerns Mythimna separata. Briefly: Insecticidal activity against fourth-instar larval stage of Mythimna separata (Oriental armyworm) in compound pretreated Zea mays L. Tangyu 10 leaves assessed as mortality at 50 mg/l at 25 +/-1 degC after 2 days. Summed up:
(§2)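 Greenhouse-reared fourth-instar oriental armyworm larvae. Corn (Tangyu 10) leaves laid on moist filter paper in Petri dishes, sprayed with test solution (200 mg/L solution diluted in distilled water), then air-dried. Ten larvae per dish. Held at 25 ± 1 °C; mortality scored dead/alive 2 days post-treatment. Triplicate treatments, Abbott-corrected, 0–100 scale.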

The test system of assay [3] is Plutella xylostella. The experiment in a line: Insecticidal activity against second-instar larval stage of Plutella xylostella (diamondback moth) in cabbage leaves assessed as mortality at 1 mg/l at 25 +/-1 degC treated for 3 secs before larva infestation measured after 2 days by leaf-dip method. As to conditions: 48 h. Summed up: as §1
The subject of assay [4] is Mythimna separata. The experiment in a line: Insecticidal activity against fourth-instar larval stage of Mythimna separata (Oriental armyworm) in compound pretreated Zea mays L. Tangyu 10 leaves assessed as mortality at 200 mg/l at 25 +/-1 degC after 2 days. Summed up: as §2
For assay [5], the system named is Plutella xylostella. The experiment in a line: Insecticidal activity against second-instar larval stage of Plutella xylostella (diamondback moth) in cabbage leaves assessed as mortality at 0.25 mg/l at 25 +/-1 degC treated for 3 secs before larva infestation measured after 2 days by leaf-dip method. As to conditions: 48 h. Put shortly:
as §1

The subject of assay [6] is Plutella xylostella. The experiment in a line: Insecticidal activity against second-instar larval stage of Plutella xylostella (diamondback moth) in cabbage leaves assessed as mortality at 0.125 mg/l at 25 +/-1 degC treated for 3 secs before larva infestation measured after 2 days by leaf-dip method. As to conditions: 48 h. Put shortly:
as §1

The test system of assay [7] is Plutella xylostella. Briefly: Insecticidal activity against second-instar larval stage of Plutella xylostella (diamondback moth) in cabbage leaves assessed as mortality at 10 mg/l at 25 +/-1 degC treated for 3 secs before larva infestation measured after 2 days by leaf-dip method. The following applies: 48 h. Summed up: as §1
In assay [8] the test system is Mythimna separata. The experiment in a line: Insecticidal activity against fourth-instar larval stage of Mythimna separata (Oriental armyworm) in compound pretreated Zea mays L. Tangyu 10 leaves assessed as mortality at 2.5 mg/l at 25 +/-1 degC after 2 days. Put shortly: as §2
Assay [9] concerns Mythimna separata. Briefly: Insecticidal activity against fourth-instar larval stage of Mythimna separata (Oriental armyworm) in compound pretreated Zea mays L. Tangyu 10 leaves assessed as mortality at 5 mg/l at 25 +/-1 degC after 2 days. Summed up: as §2
Assay [10] deals with Mythimna separata. Briefly: Insecticidal activity against fourth-instar larval stage of Mythimna separata (Oriental armyworm) in compound pretreated Zea mays L. Tangyu 10 leaves assessed as mortality at 100 mg/l at 25 +/-1 degC after 2 days. Summed up: as §2
Assay [11] deals with Mythimna separata. The experiment in a line: Insecticidal activity against fourth-instar larval stage of Mythimna separata (Oriental armyworm) in compound pretreated Zea mays L. Tangyu 10 leaves assessed as mortality at 20 mg/l at 25 +/-1 degC after 2 days. Put shortly: as §2
Assay [12] relates to Plutella xylostella. The experiment in a line: Insecticidal activity against second-instar larval stage of Plutella xylostella (diamondback moth) in cabbage leaves assessed as mortality at 0.5 mg/l at 25 +/-1 degC treated for 3 secs before larva infestation measured after 2 days by leaf-dip method. As to conditions: 48 h. Summed up: as §1
The test system of assay [13] is Plutella xylostella. Briefly: Insecticidal activity against second-instar larval stage of Plutella xylostella (diamondback moth) in cabbage leaves assessed as mortality at 5 mg/l at 25 +/-1 degC treated for 3 secs before larva infestation measured after 2 days by leaf-dip method. As to conditions: 48 h. Put shortly: as §1
The subject of assay [14] is Plutella xylostella. The experiment in a line: Insecticidal activity against second-instar larval stage of Plutella xylostella (diamondback moth) in cabbage leaves assessed as mortality at 2.5 mg/l at 25 +/-1 degC treated for 3 secs before larva infestation measured after 2 days by leaf-dip method. The following applies: 48 h. Summed up:
as §1

The subject of assay [15] is Mythimna separata. Briefly: Insecticidal activity against fourth-instar larval stage of Mythimna separata (Oriental armyworm) in compound pretreated Zea mays L. Tangyu 10 leaves assessed as mortality at 10 mg/l at 25 +/-1 degC after 2 days. Put shortly:
as §2

In assay [16] the test system is Plutella xylostella. The experiment in a line: Insecticidal activity against second-instar larval stage of Plutella xylostella (diamondback moth) in cabbage leaves assessed as mortality at 25 +/-1 degC treated for 3 secs before larva infestation measured after 2 days by leaf-dip method. The following applies: 48 h. Summed up:
as §1

Converted amounts (≈) assume the structure as drawn.

Regarding `CNC(=O)c1cc(Cl)cc(C)c1NC(=O)c1cc(CN=[N+]=[N-])nn1-c1ncccc1Cl`, the mortality at 20 µg/mL in [1] and in assay [11] was 100% each time. Besides, in assay [2], the mortality (usually the share of the test organisms that died) at 50 µg/mL came out at 100%. Further, the mortality at 1 µg/mL in assay [3] was determined as 100%. Also, the mortality at 200 µg/mL in [4] turned out to be 100%. For the same compound, the mortality at 0.25 µg/mL in [5] was found to be 75%. In addition, in assay [6], the mortality at 0.125 µg/mL was 45%. The mortality at 10 µg/mL in assay [7] and in assay [15] was 100% throughout. Moreover, the mortality at 2.5 µg/mL in assay [8] was 40%; in assay [14] it was 100%. In addition, the mortality at 5 µg/mL in assay [9] and in assay [13] was 100% in each case. Also, in assay [10], the mortality at 100 µg/mL amounted to 100%. In addition, the mortality at 0.5 µg/mL in assay [12] amounted to 100%.
For the compound `CC(=O)OCc1cc(C(=O)Nc2c(C)cc(Cl)cc2C(=O)NC(C)(C)C)n(-c2ncccc2Cl)n1`, the mortality at 20 µg/mL in [1] and in assay [11] was 100% throughout. Further, in assay [2], the mortality at 50 µg/mL came to 100%. Also, in [3], the mortality at 1 µg/mL was 70%. Besides, in assay [4], the mortality at 200 µg/mL is 100%. For the same compound, in assay [5], the mortality at 0.25 µg/mL turned out to be 25%. Also, the mortality at 0.125 µg/mL in assay [6] stood at 0%. Further, the mortality at 10 µg/mL in [7] and in assay [15] was 100% throughout. The mortality at 5 µg/mL in [9] was 20%; in assay [13], 100%. The mortality at 100 µg/mL in [10] came to 100%. Besides, in assay [12], the mortality at 0.5 µg/mL worked out at 50%. Besides, in [14], the mortality at 2.5 µg/mL was determined as 95%.
In the case of `CNC(=O)c1cc(C(=O)Nc2c(C)cc(Cl)cc2C(=O)NC(C)(C)C)n(-c2ncccc2Cl)n1`, the mortality at 20 µg/mL in [1] and in assay [11] was 100% throughout. Moreover, the mortality at 50 µg/mL in [2] stood at 100%. For the same compound, the mortality at 1 µg/mL in [3] was found to be 100%. The mortality at 200 µg/mL in [4] was determined as 100%. In assay [5], the mortality at 0.25 µg/mL turned out to be 30%. In addition, in [6], the mortality at 0.125 µg/mL turned out to be 0%. Further, the mortality at 10 µg/mL in [7] and in [15] was 100% each time. The mortality at 5 µg/mL in assay [9] was 40%; in assay [13], 100%. Moreover, in assay [10], the mortality at 100 µg/mL was determined as 100%. In addition, in assay [12], the mortality at 0.5 µg/mL is 85%. In addition, the mortality at 2.5 µg/mL in [14] is 100%.
In the case of `CNC(=O)c1cc(Cl)cc(C)c1NC(=O)c1cc(Br)nn1-c1ncccc1Cl` [CHLORANTRANILIPROLE], the mortality at 20 µg/mL in [1] and in [11] was 100% each time. The mortality at 50 µg/mL in assay [2] turned out to be 100%. For the same compound, the mortality at 1 µg/mL in assay [3] was 100%. Moreover, in assay [4], the mortality at 200 µg/mL is 100%. Besides, in assay [5], the mortality at 0.25 µg/mL was determined as 100%. In addition, the LC50 (usually the concentration that kills 50% of the test population) in assay [16] was 3.8 µg/mL (≈ 7.87 µM). In assay [6], the mortality at 0.125 µg/mL was 100%. In addition, the mortality at 10 µg/mL in [7] and in [15] was 100% each time. Also, the mortality at 2.5 µg/mL in [8] and in assay [14] was 100% throughout. Further, the mortality at 5 µg/mL in [9] and in assay [13] was 100% each time. Besides, the mortality at 100 µg/mL in assay [10] was found to be 100%. In addition, the mortality at 0.5 µg/mL in assay [12] was 100%.
